ChEMBL document CHEMBL1141722, “Antioxidative and thrombolytic TMP nitrone for treatment of ischemic stroke” (2008)
The source made the active and inactive calls. The calls are words filed in the database; no cut-off is given here.

Tests used:
Format in all cases: functional
Platelet = test: Inhibition of ADP-induced New Zealand rabbit platelet aggregation at 2 mM treated for 1 min prior to ADP challenge by turbidimetric method relative to control; conditions: Oryctolagus cuniculus
Procedure, shortened: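 New Zealand rabbit blood was anticoagulated with 3.8% citrate (9:1), and PRP was taken by centrifugation. PRP was pre-warmed at 37 °C for 1 min, then drug was added to 2 mM final. After 1 min of stirring, ADP (10 µM) was added and the reaction ran 4 min. Maximum change in light transmission was recorded turbidimetrically and expressed as % of drug-free control.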

[1] = Antioxidant activity assessed as inhibition of ROS-induced linoleic acid peroxidation at 1 mM after 15 mins at 100 degC by modified TBARS assay relative to control
Procedure, shortened: (§1)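 Linoleic acid (1.5% in ethanol) diluted with twofold 200 mM PBS, pH 7.4, then incubated with 2.5 mM FeSO4 (0.2 mL) and test sample at 37 °C for 30 min. The reaction was stopped with 10% TCA and 0.67% TBA, then boiled 15 min. The MDA–TBA adduct in the supernatant was read at 532 nm. % inhibition = [(A−A1)/A]×100 versus control absorbance.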

[2] = Antioxidant activity assessed as inhibition of ROS-induced linoleic acid peroxidation at 2 mM after 15 mins at 100 degC by modified TBARS assay relative to control; procedure, shortened: as §1
[3] = Neuroprotective effect against H202-induced Sprague-Dawley rat cortical neuron injury assessed as cell viability at 100 uM treated 30 mins before H202 challenge measured after 24 hrs by MTT assay; conditions: Cortical neurone
Procedure, shortened: (§2)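 Cortices from 1–3-day-old Sprague–Dawley rats were digested with 0.25% […] at 37 °C, and cells were plated at 9×10^4/well in DMEM/10% FBS for 24 h plus 12 h. Drugs were added 30 min before 0.5 mM H2O2, then incubated 24 h at 37 °C, 5% CO2. Viability was measured by MTT 4 h, DMSO solubilization, A570, as % of untreated/saline control. Means ± SEM of three independent experiments.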

[4] = Neuroprotective effect against H202-induced Sprague-Dawley rat cortical neuron injury assessed as cell viability at 1 mM treated 30 mins before H202 challenge measured after 24 hrs by MTT assay relative to control; conditions: Cortical neurone; procedure, shortened: as §2
Rattus norvegicus [5] = test: Neuroprotective effect against middle cerebral artery occlusion-induced focal cerebral ischemia in Sprague-Dawley rat assessed as reduction in infarct area at 62 mg/kg, ip administered 1 hr after MCA occlusion measured after 24 hrs of reperfusion by TTC staining relative to control; set-up: scale not given: the % may be the effect or the level left; conditions: route intraperitoneal
Procedure, shortened: (§3)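 Female Sprague-Dawley rats (210–240 g) under chloral hydrate (400 mg/kg ip) underwent 2 h transient proximal MCA occlusion by intraluminal suture, then reperfusion. Drug or saline was given ip 1 h after occlusion. After 24 h of reperfusion, 2-mm brain slices were stained with 0.5% TTC for 30 min at 37 °C. Infarct area was expressed as % of total section area. Single-tail Student's t-test versus control.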

Rattus norvegicus [6] = test: Antithrombotic activity in Sprague-Dawley rat venous thrombus model assessed as inhibition of thrombus formation at 2 mg/kg, iv administered 2 hrs after ligation measured after 24 hrs relative to control
Rattus norvegicus [7] = test: Neuroprotective effect against middle cerebral artery occlusion-induced focal cerebral ischemia in Sprague-Dawley rat assessed as reduction in infarct area at 50 mg/kg, ip administered 1 hr after MCA occlusion measured after 24 hrs of reperfusion by TTC staining relative to control; set-up: scale not given: the % may be the effect or the level left; conditions: route intraperitoneal; procedure, shortened: as §3
Rattus norvegicus [8] = test: Antithrombotic activity in rat venous thrombosis model assessed as inhibition of thrombus formation at 1.2 mg/kg
[9] = Neuroprotective effect against H202-induced Sprague-Dawley rat cortical neuron injury assessed as cell viability up to 1 mM treated 30 mins before H202 challenge measured after 24 hrs by MTT assay; conditions: Cortical neurone; procedure, shortened: as §2
Rattus norvegicus [10] = test: Neuroprotective effect against middle cerebral artery occlusion-induced focal cerebral ischemia in Sprague-Dawley rat assessed as reduction in infarct area at 80 mg/kg, ip administered 1 hr after MCA occlusion measured after 24 hrs of reperfusion by TTC staining relative to control; set-up: scale not given: the % may be the effect or the level left; conditions: route intraperitoneal; procedure, shortened: as §3
Rattus norvegicus [11] = test: Antithrombotic activity in Sprague-Dawley rat venous thrombus model assessed as inhibition of thrombus formation at 3.25 mg/kg, iv administered 2 hrs after ligation measured after 24 hrs relative to control
[12] = Neuroprotective effect against H202-induced Sprague-Dawley rat cortical neuron injury assessed as cell viability at 1 to 1000 uM treated 30 mins before H202 challenge measured after 24 hrs by MTT assay; conditions: Cortical neurone; procedure, shortened: as §2
Rattus norvegicus [13] = test: Neuroprotective effect against middle cerebral artery occlusion-induced focal cerebral ischemia in Sprague-Dawley rat assessed as reduction in infarct area at 65 mg/kg, ip administered 1 hr after MCA occlusion measured after 24 hrs of reperfusion by TTC staining relative to control; set-up: scale not given: the % may be the effect or the level left; conditions: route intraperitoneal; procedure, shortened: as §3

| Compound | inhibition at 2000 µM (Platelet) | inhibition [1] | inhibition [2] | Activity [4] | Activity [9] | further results |
| --- | --- | --- | --- | --- | --- | --- |
| CC(=O)Oc1ccccc1C(=O)O [ASPIRIN] | 24.8% | – | – | – | – | – |
| O=C1O[C@H]([C@@H](O)CO)C(O)=C1O | – | 43.3% | 53.2% | – | – | – |
| CC1=NN(c2ccccc2)C(=O)C1 [EDARAVONE] | 32.4% | 37.9% | 43.7% | 82% | – | Activity [3]: Active; Activity (Rattus norvegicus [5]): 52.5% |
| Cc1nc(C)c(C)nc1C [LIGUSTRAZINE] | 36.2% | 6.6% | 9% | – | inactive | inhibition in vivo at 2 mg/kg (Rattus norvegicus [6]): 71.2%; Activity (Rattus norvegicus [7]): 46.3%; inhibition in vivo at 1.2 mg/kg (Rattus norvegicus [8]): 50% |
| Cc1nc(C)c(/C=[N+](\[O-])C(C)(C)C)nc1C | 30% | 13.7% | 40% | 96% | – | Activity (Rattus norvegicus [10]): 56.3%; inhibition in vivo at 3.25 mg/kg (Rattus norvegicus [11]): 57.6%; Activity [12]: Active |
| CC(C)(C)/[N+]([O-])=C/c1ccccc1 | 33.9% | 15.8% | 25.1% | – | inactive | Activity (Rattus norvegicus [13]): 31.1% |
